In brackets after ≈: the same amount, converted by molar mass.
Key:
L1210 [1] = test: Antileukemic activity against mouse L1210 cells allografted in female CDF1 mouse assessed as host mean survival time at 50 mg/kg, ip administered daily for 9 days as Klucel suspension starting 24 hrs after tumor inoculation relative to control; assay type: functional; conditions: route intraperitoneal
How it was run: (§1)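 L1210 leukemia given as an ascitic fluid cell inoculum, ip, to mice of the strain and sex in each line. Test material was given ip for nine daily doses starting 24 h after inoculation, in a Klucel (hydroxypropylcellulose) suspension. Read-out is mean survival time as %T/C versus controls, with >125 taken as significant.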

L1210 [2] = test: Antileukemic activity against mouse L1210 cells allografted in male CDF1 mouse assessed as change in body weight at 50 mg/kg, ip administered daily for 9 days as Klucel suspension starting 24 hrs after tumor inoculation; assay type: functional; conditions: route intraperitoneal
How it was run: (§2)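 Ascitic fluid carrying L1210 cells was inoculated ip. Compound was given ip as a Klucel (hydroxypropylcellulose) suspension in nine daily doses, starting 24 h after inoculation. Body-weight difference (treated minus control) was recorded on day 5. Survival was scored as %T/C of mean survival time.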

Mus musculus [3] = test: Toxicity in female CDF1 mouse allografted with mouse L1210 cells assessed as animal survival at 400 mg/kg, ip administered daily for 9 days as Klucel suspension starting 24 hrs after tumor inoculation measured on fifth day; assay type: organism-based; set-up: dose 400 mg/kg, route intraperitoneal; conditions: in vivo
How it was run: (§3)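 L1210 leukemia passaged as ascitic fluid and inoculated ip. Test agent given ip as a Klucel (hydroxypropylcellulose) suspension, nine daily doses starting 24 h after tumor inoculation. Acute toxicity read as toxicity-day survivors per group (out of 6), recorded on day 5. Animal weight difference T − C was also recorded. Follows NCI screening protocols.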

Mus musculus [4] = test: Toxicity in male CDF1 mouse allografted with mouse L1210 cells assessed as animal survival at 100 mg/kg, ip administered daily for 9 days as Klucel suspension starting 24 hrs after tumor inoculation measured on fifth day; assay type: organism-based; set-up: dose 100 mg/kg, route intraperitoneal; conditions: in vivo; how it was run: as §3
L1210 [5] = test: Antileukemic activity against mouse L1210 cells allografted in female CDF1 mouse assessed as change in body weight at 400 mg/kg, ip administered daily for 9 days as Klucel suspension starting 24 hrs after tumor inoculation; assay type: functional; conditions: route intraperitoneal; how it was run: as §2
L1210 [6] = test: Antileukemic activity against mouse L1210 cells allografted in male CDF1 mouse assessed as change in body weight at 100 mg/kg, ip administered daily for 9 days as Klucel suspension starting 24 hrs after tumor inoculation; assay type: functional; conditions: route intraperitoneal; how it was run: as §2
Mus musculus [7] = test: Toxicity in male CDF1 mouse allografted with mouse L1210 cells assessed as animal survival at 50 mg/kg, ip administered daily for 9 days as Klucel suspension starting 24 hrs after tumor inoculation measured on fifth day; assay type: organism-based; set-up: dose 50 mg/kg, route intraperitoneal; conditions: in vivo; how it was run: as §3
Mus musculus [8] = test: Toxicity in female CDF1 mouse allografted with mouse L1210 cells assessed as animal survival at 50 mg/kg, ip administered daily for 9 days as Klucel suspension starting 24 hrs after tumor inoculation measured on fifth day; assay type: organism-based; set-up: dose 50 mg/kg, route intraperitoneal; conditions: in vivo; how it was run: as §3
L1210 [9] = test: Antileukemic activity against mouse L1210 cells allografted in female CDF1 mouse assessed as host mean survival time at 100 mg/kg, ip administered daily for 9 days as Klucel suspension starting 24 hrs after tumor inoculation relative to control; assay type: functional; conditions: route intraperitoneal; how it was run: as §1
L1210 [10] = test: Antileukemic activity against mouse L1210 cells allografted in female CDF1 mouse assessed as change in body weight at 100 mg/kg, ip administered daily for 9 days as Klucel suspension starting 24 hrs after tumor inoculation; assay type: functional; conditions: route intraperitoneal; how it was run: as §2
L1210 [11] = test: Antileukemic activity against mouse L1210 cells allografted in male CDF1 mouse assessed as change in body weight at 200 mg/kg, ip administered daily for 9 days as Klucel suspension starting 24 hrs after tumor inoculation; assay type: functional; conditions: route intraperitoneal; how it was run: as §2
[12] = Cytotoxicity against human 9KB cells treated as ethanol solution; assay type: functional; conditions: read-out: ED50 (the source's name)
How it was run: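 Compound applied as an ethanol solution; activity read out as ED50 under the general screening protocol.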

L1210 [13] = test: Antileukemic activity against mouse L1210 cells allografted in female CDF1 mouse assessed as change in body weight at 50 mg/kg, ip administered daily for 9 days as Klucel suspension starting 24 hrs after tumor inoculation; assay type: functional; conditions: route intraperitoneal; how it was run: as §2
Mus musculus [14] = test: Toxicity in male CDF1 mouse allografted with mouse L1210 cells assessed as animal survival at 200 mg/kg, ip administered daily for 9 days as Klucel suspension starting 24 hrs after tumor inoculation measured on fifth day; assay type: organism-based; set-up: dose 200 mg/kg, route intraperitoneal; conditions: in vivo; how it was run: as §3
L1210 [15] = test: Antileukemic activity against mouse L1210 cells allografted in male CDF1 mouse assessed as host mean survival time at 100 mg/kg, ip administered daily for 9 days as Klucel suspension starting 24 hrs after tumor inoculation relative to control; assay type: functional; conditions: route intraperitoneal; how it was run: as §1
L1210 [16] = test: Antileukemic activity against mouse L1210 cells allografted in male CDF1 mouse assessed as host mean survival time at 50 mg/kg, ip administered daily for 9 days as Klucel suspension starting 24 hrs after tumor inoculation relative to control; assay type: functional; conditions: route intraperitoneal; how it was run: as §1
L1210 [17] = test: Antileukemic activity against mouse L1210 cells allografted in female CDF1 mouse assessed as host mean survival time at 200 mg/kg, ip administered daily for 9 days as Klucel suspension starting 24 hrs after tumor inoculation relative to control; assay type: functional; conditions: route intraperitoneal; how it was run: as §1
L1210 [18] = test: Antileukemic activity against mouse L1210 cells allografted in female CDF1 mouse assessed as change in body weight at 200 mg/kg, ip administered daily for 9 days as Klucel suspension starting 24 hrs after tumor inoculation; assay type: functional; conditions: route intraperitoneal; how it was run: as §2
L1210 [19] = test: Antileukemic activity against mouse L1210 cells allografted in male CDF1 mouse assessed as host mean survival time at 200 mg/kg, ip administered daily for 9 days as Klucel suspension starting 24 hrs after tumor inoculation relative to control; assay type: functional; conditions: route intraperitoneal; how it was run: as §1

COc1ccc(-c2c(COC(C)=O)c(COC(C)=O)c3n2CCC3)cc1
T/C (L1210 [1]): 77%
Activity (L1210 [2]): -2.9 g
Activity (Mus musculus [3]): Toxic
Activity (Mus musculus [4]): Non-toxic
Activity (L1210 [5]): -0.1 g
Activity (L1210 [6]): -7.2 g
Activity (Mus musculus [7]): Non-toxic
Activity (Mus musculus [8]): Non-toxic
T/C (L1210 [9]): 65%
Activity (L1210 [10]): -2.5 g
Activity (L1210 [11]): -5.2 g
EC50 [12]: 2.5 µg/mL (≈ 6.99 µM)
Activity (L1210 [13]): -1 g
Activity (Mus musculus [14]): Non-toxic
T/C (L1210 [15]): 78%
T/C (L1210 [16]): 113%
T/C (L1210 [17]): 65%
Activity (L1210 [18]): -2.5 g
T/C (L1210 [19]): 130%

From ChEMBL document CHEMBL3244396, “Synthesis and antileukemic activity of 5-substituted 2,3-dihydro-6,7-bis(hydroxymethyl)-1H-pyrrolizine diesters” (J Med Chem, 1977)
